Test results reported in ChEMBL document CHEMBL3621153, “Structure-Based Design of GNE-495, a Potent and Selective MAP4K4 Inhibitor with Efficacy in Retinal Angiogenesis” (ACS Med Chem Lett, 2015).
pIC50: −log10 of the molar value. Activity calls are given as the source filed them. No cut-off for these calls is given here.

Assays:
[1] = Clearance in rat liver microsomes assessed as compound remaining incubated for 1 hr by LC-MS/MS method; type: ADME
Procedure, shortened: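 Compounds incubated with rat liver microsomes for 1 h; percent parent remaining quantified by LC–MS/MS.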

[2] = Ratio of drug level in brain to plasma in rat administered as cassette dosing; type: ADME, organism-based; conditions: read-out: BPR
Procedure, shortened: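 Brain-to-plasma ratio determined in rats after IV cassette dosing.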

[3] = molecular target: T1, Mitogen-activated protein kinase kinase kinase kinase 4 (Homo sapiens, UniProt O95819); experiment: Inhibition of MAP4K4 (unknown origin) by Z'LYTE assay
[4] = Clearance in human liver microsomes assessed as compound remaining incubated for 1 hr by LC-MS/MS method; type: ADME
[5] = Clearance in mouse liver microsomes assessed as compound remaining incubated for 1 hr by LC-MS/MS method; type: ADME
HUVEC = experiment: Anti-angiogenesis activity in HUVEC assessed as inhibition of cell migration; type: functional, cell-based; conditions: Homo sapiens
[6] = Apparent permeability in MDCK cells at 10 uM incubated over 60 mins; type: ADME, cell-based, Canis lupus familiaris; conditions: dog
Procedure, shortened: (§1)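 MDCK cells exposed to test compound at 10 μM over 60 min. Apparent permeability (Papp) measured. Efflux ratio derived from apical–basolateral versus basolateral–apical flux rates.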

[7] = Efflux ratio in MDCK cells at 10 uM incubated over 60 mins; type: ADME, cell-based, Canis lupus familiaris; conditions: dog; procedure, shortened: as §1
Canis familiaris [8] = experiment: Volume of distribution in dog at 5 mg/kg, po; type: ADME, organism-based, Canis lupus familiaris; conditions: in vivo
[9] = Protein binding in mouse plasma; type: ADME, cell-free; conditions: read-out: PPB (converted)
Canis familiaris [10] = experiment: AUC (infinity) in dog at 5 mg/kg, po; type: ADME, organism-based, Canis lupus familiaris; parameters: dose 5 mg/kg, time infinity, route oral; conditions: in vivo
[11] = Clearance in rat at 1 mg/kg, iv; type: ADME, organism-based; conditions: in vivo
Procedure, shortened: (§2)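 Single IV bolus of 1 mg/kg given as a solution in 10% EtOH, 30% PEG400, 60% 50 mM citrate, pH 3.0, in mouse, rat or dog. Three animals per group; mean values reported.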

[12] = Protein binding in rat plasma; type: ADME, cell-free; conditions: read-out: PPB (converted)
Rattus norvegicus = experiment: Volume of distribution in rat at 5 mg/kg, po; type: ADME, organism-based; conditions: in vivo
[13] = Cmax in mouse at 5 mg/kg, po; type: ADME, organism-based; parameters: dose 5 mg/kg, route oral; conditions: in vivo
Procedure, shortened: (§3)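 Oral dose of 5 mg/kg given as a suspension in 0.5% (w/v) methylcellulose/0.2% (w/v) Tween 80 in sterile water, in mouse, rat or dog. Three animals per group; means reported. Bioavailability derived against a 1 mg/kg IV bolus.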

Mus musculus [14] = experiment: Drug level in neonatal mouse pups assessed as time duration for sustained drug exposure at 25 and 50 mg/kg, ip; type: ADME, organism-based; conditions: in vivo
Procedure, shortened: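 Neonatal mouse pups given 25 or 50 mg/kg intraperitoneally. Plasma exposure followed over 24 h post-dose.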

[15] = Cmax in rat at 1 mg/kg, iv; type: ADME, organism-based; parameters: dose 1 mg/kg, route intravenous; conditions: in vivo; procedure, shortened: as §2
[16] = Tmax in dog at 5 mg/kg, po; type: ADME, organism-based, Canis lupus familiaris; conditions: in vivo; procedure, shortened: as §3
[17] = Cmax in dog at 5 mg/kg, po; type: ADME, organism-based, Canis lupus familiaris; parameters: dose 5 mg/kg, route oral; conditions: in vivo; procedure, shortened: as §3
Brain = experiment: Free drug concentration in mouse brain; type: ADME, tissue-based; conditions: in vivo
Procedure, shortened: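 Unbound drug concentration in brain measured in mice at the 1 h time point of the cross-species PK study.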

[18] = Cmax in mouse at 1 mg/kg, iv; type: ADME, organism-based; parameters: dose 1 mg/kg, route intravenous; conditions: in vivo; procedure, shortened: as §2
[19] = AUC (infinity) in mouse at 5 mg/kg, po; type: ADME, organism-based; parameters: dose 5 mg/kg, time infinity, route oral; conditions: in vivo
Mus musculus [20] = experiment: Anti-angiogenesis activity in neonatal mouse pups assessed as delay in retinal vascular outgrowth dosed intraperitoneally daily form P1 to P5 days by isolectin -B4 staining; type: functional, organism-based
Procedure, shortened: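 Newborn mice dosed IP daily with vehicle or 100 mg/kg from P1 to P5. Retinas flat-mounted at P6 and stained with isolectin-B4. Avascular area normalized to total retina, one value per retina. Mann–Whitney unpaired test.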

[21] = Cmax in rat at 5 mg/kg, po; type: ADME, organism-based; parameters: dose 5 mg/kg, route oral; conditions: in vivo; procedure, shortened: as §3
[22] = Half life in rat at 1 mg/kg, iv; type: ADME, organism-based; conditions: in vivo; procedure, shortened: as §2
[23] = Clearance in mouse at 1 mg/kg, iv; type: ADME, organism-based; conditions: in vivo; procedure, shortened: as §2
[24] = AUC (infinity) in rat at 5 mg/kg, po; type: ADME, organism-based; parameters: dose 5 mg/kg, time infinity, route oral; conditions: in vivo
Canis familiaris [25] = experiment: Oral bioavailability in dog at 5 mg/kg; type: ADME, organism-based, Canis lupus familiaris; conditions: in vivo; procedure, shortened: as §3
[26] = Cmax in dog at 1 mg/kg, iv; type: ADME, organism-based, Canis lupus familiaris; parameters: dose 1 mg/kg, route intravenous; conditions: in vivo; procedure, shortened: as §2
[27] = Tmax in rat at 5 mg/kg, po; type: ADME, organism-based; conditions: in vivo; procedure, shortened: as §3
Mus musculus [28] = experiment: Anti-angiogenesis activity in neonatal mouse pups assessed as induction of abnormal retinal vascular morphology at 100 mg/kg, ip dosed daily form P1 to P6 days by isolectin -B4 staining
[29] = Oral bioavailability in rat at 5 mg/kg; type: ADME, organism-based; conditions: in vivo; procedure, shortened: as §3
[30] = Half life in mouse at 1 mg/kg, iv; type: ADME, organism-based; conditions: in vivo; procedure, shortened: as §2
[31] = Half life in dog at 1 mg/kg, iv; type: ADME, organism-based, Canis lupus familiaris; conditions: in vivo; procedure, shortened: as §2
[32] = Tmax in mouse at 5 mg/kg, po; type: ADME, organism-based; conditions: in vivo; procedure, shortened: as §3
[33] = Oral bioavailability in mouse at 5 mg/kg; type: ADME, organism-based; conditions: in vivo; procedure, shortened: as §3
Mus musculus [34] = experiment: Volume of distribution in mouse at 5 mg/kg, po; type: ADME, organism-based; conditions: in vivo
[35] = molecular target: T1, Mitogen-activated protein kinase kinase kinase kinase 4; experiment: Inhibition of MAP4K4 (unknown origin) by LC3K method
Procedure, shortened: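 Kinase activity read on a Caliper LabChip 3000 platform, with IC50 values derived from that read-out.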

T1 sequence (O95819 whole entry): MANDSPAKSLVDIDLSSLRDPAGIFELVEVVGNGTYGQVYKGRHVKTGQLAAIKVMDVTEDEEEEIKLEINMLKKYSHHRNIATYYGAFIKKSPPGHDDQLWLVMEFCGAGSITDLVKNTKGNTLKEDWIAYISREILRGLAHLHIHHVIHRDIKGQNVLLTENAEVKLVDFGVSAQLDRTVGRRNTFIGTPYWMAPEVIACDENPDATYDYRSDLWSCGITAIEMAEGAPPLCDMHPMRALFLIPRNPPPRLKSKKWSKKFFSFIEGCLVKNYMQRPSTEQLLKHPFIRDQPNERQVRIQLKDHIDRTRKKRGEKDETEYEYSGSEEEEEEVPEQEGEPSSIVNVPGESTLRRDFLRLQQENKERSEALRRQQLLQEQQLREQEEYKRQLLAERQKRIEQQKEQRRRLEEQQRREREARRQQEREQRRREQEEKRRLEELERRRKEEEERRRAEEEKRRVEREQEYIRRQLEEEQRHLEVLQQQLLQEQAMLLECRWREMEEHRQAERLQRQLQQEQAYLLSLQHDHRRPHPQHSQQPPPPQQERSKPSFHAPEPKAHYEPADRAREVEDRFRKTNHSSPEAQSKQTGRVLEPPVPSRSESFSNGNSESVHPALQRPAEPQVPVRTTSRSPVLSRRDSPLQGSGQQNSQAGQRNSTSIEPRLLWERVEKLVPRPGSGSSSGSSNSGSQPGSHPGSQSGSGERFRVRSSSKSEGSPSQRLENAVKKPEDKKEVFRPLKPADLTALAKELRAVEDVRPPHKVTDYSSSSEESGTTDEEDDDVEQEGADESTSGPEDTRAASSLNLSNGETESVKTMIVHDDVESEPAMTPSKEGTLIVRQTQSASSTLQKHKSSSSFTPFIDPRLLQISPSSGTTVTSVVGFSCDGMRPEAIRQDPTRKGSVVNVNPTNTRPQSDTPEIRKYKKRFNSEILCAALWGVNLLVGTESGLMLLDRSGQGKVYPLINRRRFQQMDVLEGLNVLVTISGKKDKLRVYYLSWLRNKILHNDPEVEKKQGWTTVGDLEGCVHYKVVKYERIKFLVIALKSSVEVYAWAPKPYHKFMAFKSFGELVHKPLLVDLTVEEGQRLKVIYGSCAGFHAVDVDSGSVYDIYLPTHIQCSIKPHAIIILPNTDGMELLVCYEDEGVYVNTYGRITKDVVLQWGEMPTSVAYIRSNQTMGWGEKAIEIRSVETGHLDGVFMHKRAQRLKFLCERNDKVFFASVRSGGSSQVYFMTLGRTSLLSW

Nc1ncc(C(=O)NC2CNC2)c2ccc(-c3cccc(F)c3)cc12
CLhep predicted [1]: 10.7 mL/min/kg

CNC(=O)N1CC(NC(=O)c2cnc(N)c3cc(-c4cccc(F)c4)ccc23)C1
CLhep predicted [1]: 12.7 mL/min/kg

N#CCNC(=O)c1cnc(N)c2cc(-c3cccc(F)c3)ccc12
CLhep predicted [1]: 23 mL/min/kg | Kp [2]: 0.12 | pIC50 [3]: 7.34

CCC(=O)N1CC(NC(=O)c2cnc(N)c3nc(-c4cccc(F)c4)ccc23)C1
CLhep predicted [4]: 5 mL/min/kg | CLhep predicted [5]: 28 mL/min/kg | pIC50 (HUVEC): 7.10 | pIC50 [3]: 8.46

CNC(=O)N1CC(NC(=O)c2cnc(N)c3nc(-c4cccc(F)c4)ccc23)C1
CLhep predicted [4]: 9 mL/min/kg | CLhep predicted [5]: 32 mL/min/kg | pIC50 (HUVEC): 6.71 | Papp at 1 h, 10 µM [6]: 2.4 ×10⁻⁶ cm/s | efflux ratio at 1 h, 10 µM [7]: 1.1

CC(=O)N1CC(NC(=O)c2cnc(N)c3cc(-c4cccc(F)c4)ccc23)C1
CLhep predicted [1]: 9 mL/min/kg | pIC50 [3]: 7.49

Nc1ncnc2ccc(-c3cccc(F)c3)cc12
CLhep predicted [1]: 47.5 mL/min/kg

NC(=O)c1cnc(N)c2cc(-c3cccc(F)c3)ccc12
CLhep predicted [1]: 40 mL/min/kg | pIC50 [3]: 7.74

Nc1ncc(C(=O)N[C@H]2C[C@@H](O)C2)c2ccc(-c3cccc(F)c3)nc12
CLhep predicted [4]: 6 mL/min/kg | CLhep predicted [5]: 61 mL/min/kg | pIC50 (HUVEC): 6.67 | pIC50 [3]: 8.43 | Papp at 1 h, 10 µM [6]: 10.1 ×10⁻⁶ cm/s | efflux ratio at 1 h, 10 µM [7]: 0.83

Nc1ncc(C(=O)NC2CC2)c2ccc(-c3cccc(F)c3)nc12
CLhep predicted [4]: 16 mL/min/kg | CLhep predicted [5]: 78 mL/min/kg | pIC50 (HUVEC): 7.00 | pIC50 [3]: 8.85 | Papp at 1 h, 10 µM [6]: 3.4 ×10⁻⁶ cm/s | efflux ratio at 1 h, 10 µM [7]: 0.74

Nc1ncc(C(=O)NC2CC(O)C2)c2ccc(-c3cccc(F)c3)cc12 (mixture of isomers)
CLhep predicted [1]: 14.9 mL/min/kg | Kp [2]: 0.02 | pIC50 [3]: 7.39

Nc1ncc(C(=O)NC2CN(C(=O)C3CC3)C2)c2ccc(-c3cccc(F)c3)nc12
Vd (Canis familiaris [8]): 1.1 L/kg | fraction unbound [9]: 0.056 | AUC (Canis familiaris [10]): 21 µM·h | clearance [11]: 7.5 mL/min/kg | fraction unbound [12]: 0.022 | Vd (Rattus norvegicus): 1.2 L/kg | Cmax [13]: 1400 nM | Time (Mus musculus [14]): > 24 h | Cmax [15]: 4 µM | Tmax [16]: 1.7 h | Cmax [17]: 1200 nM | Drug uptake(free) (Brain): 0.008 µM | CLhep predicted [4]: 7 mL/min/kg | Cmax [18]: 2700 nM | AUC(0-inf) [19]: 5.3 µM·h | Activity (Mus musculus [20]): Active | Cmax [21]: 1500 nM | half-life [22]: 204 min | clearance [23]: 19 mL/min/kg | AUC(0-inf) [24]: 12 µM·h | CLhep predicted [5]: 13 mL/min/kg | F (Canis familiaris [25]): 37% | Cmax [26]: 3.9 µM | pIC50 (HUVEC): 7.24 | Tmax [27]: 4 h | pIC50 [3]: 8.43 | Activity (Mus musculus [28]): Active | bioavailability [29]: 40% | half-life [30]: 90 min | half-life [31]: 108 min | Papp at 1 h, 10 µM [6]: 7.3 ×10⁻⁶ cm/s | Tmax [32]: 1 h | bioavailability [33]: 47% | Vd (Mus musculus [34]): 1.6 L/kg | efflux ratio at 1 h, 10 µM [7]: 2.3

Nc1ncc(C(=O)NC2CC2)c2ccc(-c3cccc(F)c3)cc12
pIC50 [35]: 7.80 | CLhep predicted [1]: 28 mL/min/kg
